This is an account of results in ChEMBL document CHEMBL4152209, “Synthesis of 7β-hydroxy-8-ketone opioid derivatives with antagonist activity at mu- and delta-opioid receptors” (Eur J Med Chem, 2018).

Series [1] addresses T1, Delta-type opioid receptor (Homo sapiens, UniProt P41143). The series is described as follows: Displacement of [3H]diprenorphine from human DOR expressed in African green monkey COS1 cell membranes at 1 uM incubated for 1 hr by scintillation counting method. In general terms: In a radioligand displacement assay an active substance lowers the binding of a labelled ligand.

Series [2] has as its target T2, Mu-type opioid receptor (Homo sapiens, UniProt P35372). To be noted: at 10 µM.
Series [3] concerns the target Kappa-type opioid receptor (Homo sapiens) (UniProt P41145). Conditions: at 1 µM.
For series [4], the target named is T2, Mu-type opioid receptor. To be noted: at 1 µM.
Series [5] has as its system HEK293. Nature of the series: Toxicity in HEK293 cells assessed as reduction in cell viability at <100 uM incubated for 24 hrs by cell-titer Glo reagent based assay. Conditions: human, hek293, 24 h. Put shortly: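 HEK-293 cells, 9000 per well, were switched to Opti-MEM and exposed to compound (0.1–100 µM) for 24 h. Viability was read as lysate ATP by CellTiter-Glo luminescence.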

Series [6] deals with T1, Delta-type opioid receptor. Nature of the series: Displacement of [3H]diprenorphine from human DOR expressed in African green monkey COS1 cell membranes at 10 uM incubated for 1 hr by scintillation counting method.
The target of series [7] is Kappa-type opioid receptor (Homo sapiens) (UniProt P41145). Conditions: at 10 µM.
For series [8], the target named is T1, Delta-type opioid receptor. Nature of the series: Antagonist activity at human DOR expressed in African green monkey COS1 cell membranes assessed as inhibition of SNC80-induced [35S]GTPgS binding at 50 uM by scintillation counting method. It counts as functional. Put shortly:
(§1)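 Antagonism in [35S]GTPγS binding used 5 µg of hMOR or hDOR transfected-cell membranes, 1 h at 23 °C, in Tris-HCl pH 7.3 with MgCl₂, NaCl, EDTA, 30 µM GDP and 0.2 nM [35S]GTPγS. Test ligands at 20 or 50 µM were co-incubated with DAMGO (1 µM, MOR) or SNC80 (DOR). Read by filtration and scintillation; n=3 in triplicate.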
For orientation: GTPγS is a poorly hydrolysed GTP analogue; its binding reports G protein activation.

Series [9] concerns the target T1, Delta-type opioid receptor. Nature of the series: Agonist activity at human DOR expressed in African green monkey COS1 cell membranes assessed as stimulation of [35S]GTPgS binding at 20 uM by scintillation counting method. In kind it is functional. Put shortly: (§2)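 Membranes (5 µg) from stably transfected cells expressing hMOR or hDOR were incubated 1 h at 23 °C in 50 mM Tris-HCl pH 7.3 with 5 mM MgCl₂, 100 mM NaCl, 1 mM EDTA, 30 µM GDP and 0.2 nM [35S]GTPγS. Reference opioids were used at 1 or 10 µM and test ligands at 20 or 50 µM. Nonspecific binding was taken with 10 µM GTP. Samples were filtered and counted; three experiments in triplicate.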

Series [10] addresses T2, Mu-type opioid receptor. The series is described as follows: Antagonist activity at human MOR expressed in African green monkey COS1 cell membranes assessed as inhibition of DAMGO-induced [35S]GTPgS binding at 20 uM by scintillation counting method. It counts as functional. Put shortly: as §1
The target of series [11] is T2, Mu-type opioid receptor. The series is described as follows: Displacement of [3H]diprenorphine from human MOR expressed in African green monkey COS1 cell membranes incubated for 1 hr by scintillation counting method.
For series [12], the target named is T1, Delta-type opioid receptor. Nature of the series: Displacement of [3H]diprenorphine from human DOR expressed in African green monkey COS1 cell membranes incubated for 1 hr by scintillation counting method. The essentials: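 hDOR membranes from stably transfected cells, diluted in 50 mM Tris-HCl pH 7.4 with 1 mM EDTA, were incubated with 1 nM [3H]diprenorphine (KD 1.1 nM; Bmax 4.7 pmol/mg) and competitor (1 × 10⁻⁷ to 5 × 10⁻⁵ M) for 1 h at 23 °C. Samples were then filtered on PEI-soaked GF/B and counted by scintillation. Ki was derived from KD; three experiments in triplicate.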

The target of series [13] is T1, Delta-type opioid receptor. Nature of the series: Agonist activity at human DOR expressed in African green monkey COS1 cell membranes assessed as stimulation of [35S]GTPgS binding at 50 uM by scintillation counting method. In kind it is functional. The essentials: as §2
Series [14] deals with T2, Mu-type opioid receptor. Nature of the series: Antagonist activity at human MOR expressed in African green monkey COS1 cell membranes assessed as inhibition of DAMGO-induced [35S]GTPgS binding at 50 uM by scintillation counting method. In kind it is functional. The essentials:
as §1

The source made the active and inactive calls. The rule behind the calls is not given here.

Kappa-type opioid receptor (Homo sapiens), sequence (P41145 whole entry): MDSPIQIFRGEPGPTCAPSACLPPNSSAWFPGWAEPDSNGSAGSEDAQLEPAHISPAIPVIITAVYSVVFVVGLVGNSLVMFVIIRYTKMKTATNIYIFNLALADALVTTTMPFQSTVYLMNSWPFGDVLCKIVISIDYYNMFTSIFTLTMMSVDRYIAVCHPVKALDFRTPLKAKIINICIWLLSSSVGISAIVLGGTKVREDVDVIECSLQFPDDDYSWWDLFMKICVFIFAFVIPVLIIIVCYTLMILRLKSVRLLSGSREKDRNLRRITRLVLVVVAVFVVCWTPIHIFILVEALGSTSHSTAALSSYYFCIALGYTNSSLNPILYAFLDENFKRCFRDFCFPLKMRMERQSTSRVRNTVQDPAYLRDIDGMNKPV
T2 sequence (P35372 whole entry): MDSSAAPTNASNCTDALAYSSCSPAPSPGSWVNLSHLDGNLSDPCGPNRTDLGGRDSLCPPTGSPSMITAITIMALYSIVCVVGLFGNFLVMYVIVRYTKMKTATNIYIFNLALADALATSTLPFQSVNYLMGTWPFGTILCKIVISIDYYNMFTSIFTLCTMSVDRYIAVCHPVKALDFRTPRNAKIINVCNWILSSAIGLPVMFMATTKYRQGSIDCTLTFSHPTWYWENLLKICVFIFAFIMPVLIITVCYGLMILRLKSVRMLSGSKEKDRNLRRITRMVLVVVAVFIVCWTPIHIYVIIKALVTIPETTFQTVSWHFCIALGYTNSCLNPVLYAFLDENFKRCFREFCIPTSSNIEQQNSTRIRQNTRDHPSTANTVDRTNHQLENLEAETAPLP
T1 sequence (P41143 whole entry): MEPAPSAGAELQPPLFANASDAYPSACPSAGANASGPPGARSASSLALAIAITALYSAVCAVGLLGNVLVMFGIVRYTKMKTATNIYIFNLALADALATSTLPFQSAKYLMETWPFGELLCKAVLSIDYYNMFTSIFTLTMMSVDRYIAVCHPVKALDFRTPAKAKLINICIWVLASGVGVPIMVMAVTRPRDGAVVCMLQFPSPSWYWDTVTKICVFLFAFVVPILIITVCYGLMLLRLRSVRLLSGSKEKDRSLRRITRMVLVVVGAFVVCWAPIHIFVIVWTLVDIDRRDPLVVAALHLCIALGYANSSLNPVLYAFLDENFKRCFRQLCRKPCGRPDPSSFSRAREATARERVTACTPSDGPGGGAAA

The term inhibition denotes the share of the control response that was lost under treatment. For `COC(=O)N1CC[C@]23c4c5ccc(OC(C)=O)c4O[C@H]2[C@@H](OC(C)=O)[C@H](O)C(=O)[C@H]3[C@H]1C5`, the inhibition came to 22% in [1]; 9% in series [2]; 4% in series [3]; 7% in series [4]; 51% in series [6]; 8% in series [7]. The Activity result in [5] is “Non-Toxic”.
In the case of `C[C@@H](NC(=O)[C@@H](N)Cc1ccc(O)cc1)C(=O)NCC(=O)N(C)[C@@H](Cc1ccccc1)C(=O)NCCO`, the values for the inhibition in [2] and in series [4] were 85% and 67%, respectively.
`COC(=O)N1CC[C@]23c4c5ccc(OC)c4O[C@H]2[C@@H](OC)C=C[C@H]3[C@H]1C5`: the inhibition in [1] amounted to 2%; in [2], 11%; in series [3] it was 6%; in [4], 3%; in series [6] it was 10%; in series [7], 2%.
As a reminder, the Ki is the equilibrium dissociation constant of an inhibitor or competing ligand from its target. In the case of `COC(=O)N1CC[C@]23c4c5ccc(O)c4O[C@H]2[C@@H](O)[C@H](O)C(=O)[C@H]3[C@H]1C5`, the inhibition in series [1] was 24%; in [2], 48%; in series [3] it was 6%; in [4] it was 8%; in series [6], 63%; in [7], 21%. The inhibition entry in series [8], in [10] and in series [14] was “Active” each time. Also, the result in series [9] and in [13] was inactive. Besides, in series [5], the Activity entry is “Non-Toxic”. For the same molecule, the Ki fell in the range of 1.08 to 2.58 µM in series [11] and 1.13 to 1.83 µM in series [12].
Turning to `CN1CC[C@]23c4c5ccc(O)c4O[C@H]2[C@@H](O)C=C[C@H]3[C@H]1C5`, the inhibition in series [1] amounted to 31%; in series [6], 63%. Moreover, the outcome in [9] and in series [13] was Active.
On to `COC(=O)N1CC[C@]23c4c5ccc(OC(C)=O)c4O[C@H]2[C@@H](OC(C)=O)C=C[C@H]3[C@H]1C5`, for which the inhibition was 1% in series [1]; 3% in [2]; 0% in series [3]; 1% in series [4]; 9% in [6]; 1% in series [7].
With `COC(=O)N1CC[C@]23c4c5ccc(O)c4O[C@H]2[C@@H](O)C=C[C@H]3[C@H]1C5`, the inhibition in series [1] turned out to be 21%; in series [2], 58%; in series [3], 7%; in [4], 16%; in [6], 59%; in [7], 27%. Further, the inhibition result in [8], in [10] and in [14] was “Active” in each case. The outcome in [9] and in series [13] was inactive. In [5], the Activity result is given as “Non-Toxic”. Moreover, the results for the Ki in series [11] and in series [12] were 0.814 to 1.72 µM and 1.69 to 2.63 µM, respectively.
Regarding `Oc1ccc2c3c1O[C@H]1c4[nH]c5ccccc5c4C[C@@]4(O)[C@@H](C2)N(CC2CC2)CC[C@]314`, the inhibition in series [1] and in series [6] was 94% in each case.
With `COC(=O)N1CC[C@]23c4c5ccc(OC)c4O[C@H]2[C@@H](OC)[C@H](O)C(=O)[C@H]3[C@H]1C5`, the inhibition worked out at 5% in [1]; 5% in [2]; 5% in series [3]; 5% in series [4]; 19% in series [6]; 0% in series [7]. In [5], the Activity result is recorded as “Non-Toxic”.
